# pIC50: −log10 of the molar value. Several values for one entry are separate records, joined by “and”; a condition that tells them apart may be missing. Identical values can stand only once.
# How the values were obtained:
# [1] = molecular target: Matrix metalloproteinase-9 (Homo sapiens, UniProt P14780); assay: Inhibitory activity against matrix metalloprotease-9 (MMP9)
# [2] = molecular target: 72 kDa type IV collagenase (Homo sapiens, UniProt P08253); assay: Inhibitory activity against matrix metalloprotease-2 (MMP2)
# [3] = In vivo maximum plasma concentration was determined in mice after 5 mg/kg (iv) administration; assay type: ADME, organism-based; design: route intravenous, dose 5 mg/kg; conditions: mouse
# [4] = In vivo maximum plasma concentration was determined in mice after 50 mg/kg (ip) administration; assay type: ADME, organism-based; design: route intraperitoneal, dose 50 mg/kg; conditions: mouse
# [5] = In vivo maximum plasma concentration was determined in mice after 50 mg/kg (po) administration; assay type: ADME, organism-based; design: route oral, dose 50 mg/kg; conditions: mouse
# [6] = organism: Homo sapiens; assay: In vitro metabolic stability and first pass metabolism was evaluated in human hepatic microsomes; assay type: ADME, Liver
# [7] = organism: Homo sapiens; assay: In vitro absorption was measured in Caco-2 cell; assay type: ADME
# [8] = Bioavailability in mouse (dose 50 mg/kg i.p.); assay type: ADME, organism-based; conditions: in vivo, ip
# [9] = Bioavailability in mouse (dose 50 mg/kg p.o.); assay type: ADME, organism-based; conditions: in vivo, po
# [10] = In vivo half life in mice after 5 mg/kg (iv) administration; assay type: ADME, organism-based; design: dose 5 mg/kg; conditions: mouse
# [11] = organism: Rattus norvegicus; assay: In vitro metabolic stability and first pass metabolism was evaluated in rat hepatic microsomes; assay type: ADME, Liver
# [12] = In vivo half life in mice after 50 mg/kg (ip) administration; assay type: ADME, organism-based; design: dose 50 mg/kg; conditions: mouse
# [13] = In vivo half life in mice after 50 mg/kg (po) administration; assay type: ADME, organism-based; design: dose 50 mg/kg; conditions: mouse
# [14] = molecular target: T1, Interstitial collagenase (Homo sapiens, UniProt P03956); assay: Inhibitory activity against matrix metalloprotease-1 (MMP1)
# T1 sequence (P03956 whole entry): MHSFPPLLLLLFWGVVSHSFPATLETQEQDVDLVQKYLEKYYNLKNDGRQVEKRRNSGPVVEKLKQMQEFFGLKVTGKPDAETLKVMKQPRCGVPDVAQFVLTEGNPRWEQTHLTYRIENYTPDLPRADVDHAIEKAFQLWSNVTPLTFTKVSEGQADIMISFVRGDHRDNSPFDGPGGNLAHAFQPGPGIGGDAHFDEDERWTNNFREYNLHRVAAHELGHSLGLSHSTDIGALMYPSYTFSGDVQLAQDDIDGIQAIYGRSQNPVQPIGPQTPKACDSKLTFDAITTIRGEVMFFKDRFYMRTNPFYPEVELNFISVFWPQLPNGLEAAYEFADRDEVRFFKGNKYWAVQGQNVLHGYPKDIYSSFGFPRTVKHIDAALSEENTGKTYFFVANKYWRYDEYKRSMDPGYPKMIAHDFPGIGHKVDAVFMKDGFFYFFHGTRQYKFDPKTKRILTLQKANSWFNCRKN
# [15] = molecular target: Collagenase 3 (Homo sapiens, UniProt P45452); assay: Inhibitory activity against matrix metalloprotease-13 (MMP13)
# [16] = system: Mus musculus; assay: Tested for antitumor activity in mice against B16F10 melanoma measured as reduction in number of metastases at 100 mg/kg (ip); assay type: functional
# Procedure, shortened: (§1)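 B16-F10 cells passaged in vitro, then 2×10^5 cells per mouse injected into the tail vein of B6D2F1 mice in PBS with 0.5% foetal calf serum. 7 mice per group. Dosing i.p. or p.o. 1 h before inoculation, then daily for 3 days (four doses). Lungs collected on day 11 and fixed in Bouin's fluid. Metastases per lung (total and ≥1 mm) given as % of control mean.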
# [17] = system: Mus musculus; assay: Tested for antitumor activity in mice against B16F10 melanoma measured as reduction in number of metastases at 100 mg/kg (po); assay type: functional; procedure, shortened: as §1
# [18] = system: Mus musculus; assay: Tested for antitumor activity in mice against B16F10 melanoma measured as reduction in number of metastases at 200 mg/kg (ip); assay type: functional; procedure, shortened: as §1
# [19] = system: Mus musculus; assay: Tested for antitumor activity in mice against B16F10 melanoma measured as reduction in number of metastases at 200 mg/kg (po); assay type: functional; procedure, shortened: as §1
# [20] = molecular target: Stromelysin-1 (Homo sapiens, UniProt P08254); assay: Inhibitory activity against matrix metalloprotease-3 (MMP3)
# [21] = system: Mus musculus; assay: Tested for antitumor activity in mice against B16F10 melanoma measured as reduction in number of metastases at 25 mg/kg (ip); assay type: functional; procedure, shortened: as §1
# [22] = system: Mus musculus; assay: Tested for antitumor activity in mice against B16F10 melanoma measured as reduction in number of metastases at 50 mg/kg (ip); assay type: functional; procedure, shortened: as §1
# [23] = Bioavailability determined; assay type: ADME, organism-based; conditions: eutheria, in vivo
# Sequence of Stromelysin-1 (P08254 whole entry): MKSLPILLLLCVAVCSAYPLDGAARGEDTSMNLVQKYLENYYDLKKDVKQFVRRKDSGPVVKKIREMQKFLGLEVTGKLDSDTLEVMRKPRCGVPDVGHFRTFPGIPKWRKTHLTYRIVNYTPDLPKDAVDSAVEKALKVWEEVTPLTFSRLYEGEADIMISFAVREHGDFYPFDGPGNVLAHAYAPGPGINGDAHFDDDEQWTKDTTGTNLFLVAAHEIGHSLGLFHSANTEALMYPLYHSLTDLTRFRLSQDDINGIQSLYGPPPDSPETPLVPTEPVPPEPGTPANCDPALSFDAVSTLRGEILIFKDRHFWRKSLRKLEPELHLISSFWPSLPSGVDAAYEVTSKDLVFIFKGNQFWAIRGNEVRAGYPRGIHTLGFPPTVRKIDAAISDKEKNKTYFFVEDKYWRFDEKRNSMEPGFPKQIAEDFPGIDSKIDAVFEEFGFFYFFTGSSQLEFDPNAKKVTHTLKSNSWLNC
# Sequence of Matrix metalloproteinase-9 (P14780 whole entry): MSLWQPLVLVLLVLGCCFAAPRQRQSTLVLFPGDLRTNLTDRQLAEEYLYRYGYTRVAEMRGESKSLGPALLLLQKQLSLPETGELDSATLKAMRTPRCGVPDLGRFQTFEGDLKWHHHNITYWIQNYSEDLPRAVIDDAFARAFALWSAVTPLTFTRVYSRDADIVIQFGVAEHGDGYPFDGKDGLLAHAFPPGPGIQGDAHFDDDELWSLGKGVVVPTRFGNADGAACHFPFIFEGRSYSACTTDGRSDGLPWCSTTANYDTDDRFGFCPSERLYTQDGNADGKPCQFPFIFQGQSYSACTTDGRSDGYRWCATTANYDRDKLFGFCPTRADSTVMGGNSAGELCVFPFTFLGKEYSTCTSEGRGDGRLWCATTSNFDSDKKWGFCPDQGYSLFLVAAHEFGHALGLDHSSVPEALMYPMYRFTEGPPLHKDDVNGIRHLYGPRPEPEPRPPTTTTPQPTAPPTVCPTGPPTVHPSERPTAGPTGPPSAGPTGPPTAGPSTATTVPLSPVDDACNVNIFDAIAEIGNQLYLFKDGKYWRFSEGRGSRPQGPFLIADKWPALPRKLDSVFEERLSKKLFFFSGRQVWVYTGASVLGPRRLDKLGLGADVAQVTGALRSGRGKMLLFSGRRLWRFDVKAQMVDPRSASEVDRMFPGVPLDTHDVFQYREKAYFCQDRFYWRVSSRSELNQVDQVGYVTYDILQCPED
# Sequence of 72 kDa type IV collagenase (P08253 whole entry): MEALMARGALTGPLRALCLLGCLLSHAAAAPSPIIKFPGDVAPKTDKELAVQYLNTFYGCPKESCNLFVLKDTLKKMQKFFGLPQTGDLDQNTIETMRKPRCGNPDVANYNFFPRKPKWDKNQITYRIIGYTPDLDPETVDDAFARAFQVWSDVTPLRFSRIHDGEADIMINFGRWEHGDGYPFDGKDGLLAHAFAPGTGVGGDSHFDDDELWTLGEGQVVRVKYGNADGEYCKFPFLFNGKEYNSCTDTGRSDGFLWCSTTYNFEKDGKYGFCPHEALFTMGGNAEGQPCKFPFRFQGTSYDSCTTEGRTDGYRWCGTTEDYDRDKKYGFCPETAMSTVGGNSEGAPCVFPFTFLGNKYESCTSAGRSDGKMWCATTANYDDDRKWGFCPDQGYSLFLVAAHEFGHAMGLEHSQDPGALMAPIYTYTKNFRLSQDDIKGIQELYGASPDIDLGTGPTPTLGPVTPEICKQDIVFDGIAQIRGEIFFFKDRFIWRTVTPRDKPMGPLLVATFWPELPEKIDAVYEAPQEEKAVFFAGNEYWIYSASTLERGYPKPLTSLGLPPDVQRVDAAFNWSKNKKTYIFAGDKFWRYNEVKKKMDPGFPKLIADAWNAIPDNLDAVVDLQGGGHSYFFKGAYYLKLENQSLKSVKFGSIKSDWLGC
Compound,pIC50 [1],pIC50 [2],pIC50 [14],pIC50 [15],pIC50 [20],also measured
CN1C(=O)N(C[C@H](C(=O)NO)[C@@H](CC2CCCC2)C(=O)N2CCCCC2)C(=O)C1(C)C,7.24,6.81,,,,
O=C(O)[C@H]1[C@H](CN2C(=O)c3ccccc3C2=O)CC[C@@H]1SCCc1ccc(-c2ccc(F)cc2)cc1,7.59,7.21,5.22,6.61,7.22,Cmax [3]: 40 µg/mL; Cmax [4]: 130 µg/mL; Cmax [5]: 107 µg/mL; MF [6]: 62%; Absorption [7]: 90%; bioavailability [8]: 100%; bioavailability [9]: 93%; half-life [10]: 3.5 h; MF [11]: 55%; half-life [12]: 4 h; half-life [13]: 4 h; No. of metastases [16]: 32.5; No. of metastases [17]: 72; No. of metastases [18]: 24.5; No. of metastases [19]: 68
O=C(O)[C@H]1[C@H](CN2C(=O)c3ccccc3C2=O)CC[C@@H]1SCc1ccc(-c2ccccc2)cc1,5.42,5.55,< 4.00,7.82,5.52,
O=C(O)[C@H]1[C@H](Cn2nnc3ccccc3c2=O)CC[C@@H]1Sc1ccc(-c2ccncc2)cc1,6.47,6.75,< 4.44,6.56,5.92,
O=C(NO)C(CCn1nnc2ccccc2c1=O)CSc1ccc(-c2ccc(Cl)cc2)cc1 (stereo not drawn),9.30,10.22,< 5.00,8.92,8.00,bioavailability [23]: < 30%
O=C(O)[C@H]1[C@H](CN2C(=O)c3ccccc3S2(=O)=O)CC[C@@H]1Sc1ccc(-c2ccc(Cl)cc2)cc1,7.46,7.89,5.68,7.10,6.32,
CC1(C)NC(=O)N(C[C@@H]2CC[C@H](Sc3ccc(-c4ccc(Cl)cc4)cc3)[C@H]2C(=O)O)C1=O,5.48,6.24,4.15,8.51,5.03,
O=C(O)[C@H]1[C@H](CN2C(=O)c3ccccc3C2=O)CC[C@@H]1Sc1ccc(-c2ccccc2)cc1,7.12,7.62,7.03,7.18,6.56,
O=C(O)[C@H]1[C@H](CN2NNc3ccsc3C2=O)CC[C@@H]1Sc1ccc(-c2ccc(Cl)cc2)cc1,7.21,7.70,5.36,6.88,6.67,
O=C(O)[C@H]1[C@H](Cn2nc3n(c2=O)CCCCC3)CC[C@@H]1Sc1ccc(-c2ccc(Cl)cc2)cc1,5.42,5.77,< 5.00,8.29,4.74,
O=C(O)[C@H]1[C@H](Cn2nnc3ccccc3c2=O)CC[C@@H]1S(=O)(=O)CCc1ccc(-c2ccc(Cl)cc2)cc1,6.88,6.42,< 4.00,8.55,6.60,
O=C(O)[C@H]1[C@H](Cn2nc3ccccn3c2=O)CC[C@@H]1Sc1ccc(-c2ccc(Cl)cc2)cc1,7.43,7.60,5.00,7.49,6.74,
O=C(O)[C@H]1[C@H](Cn2c(=O)nc3ccccn3c2=O)CC[C@@H]1Sc1ccc(-c2ccc(Cl)cc2)cc1,7.52,8.05,< 5.00,7.57,6.87,
O=C(O)[C@H]1[C@H](CN2NNc3nc[nH]c3C2=O)CC[C@@H]1Sc1ccc(-c2ccc(Cl)cc2)cc1,6.19,6.89,5.18,6.17,7.68,
O=C(O)[C@H]1[C@H](Cn2nnc3ccccc3c2=O)CC[C@@H]1S(=O)(=O)c1ccc(-c2ccc(Cl)cc2)cc1,6.29,7.08,< 4.00,8.74,6.16,

# Second part, led by results:
pIC50 [1],pIC50 [2],pIC50 [14],pIC50 [15],pIC50 [20],Compound,also measured
6.18,6.08,< 6.00,6.38,5.10,O=C(O)[C@H]1[C@H](Cn2nnc3ccccc3c2=O)CC[C@@H]1Sc1ccc(-c2nc3ccccc3s2)cc1,
< 5.22,< 5.10,< 4.00,< 4.00,< 4.00,O=C(O)[C@H]1[C@H](Cn2nnc3ccccc3c2=O)CC[C@@H]1Sc1ccc(-c2nccs2)cc1,
,,< 4.00 and 4.92,,,O=C(O)[C@H]1[C@H](Cn2nnc3ccccc3c2=O)CC[C@@H]1Sc1ccc(-c2ccc(Cl)cc2)cc1,Cmax [3]: 40 µg/mL; Cmax [4]: 203 µg/mL; Cmax [5]: 93 µg/mL; MF [6]: 100%; Absorption [7]: 95%; bioavailability [8]: 100%; bioavailability [9]: 69%; half-life [10]: 3.4 h; MF [11]: 74%; half-life [12]: 4 h; half-life [13]: 3 h; No. of metastases [16]: 30; No. of metastases [17]: 70; No. of metastases [19]: 74.5; No. of metastases [21]: 45; No. of metastases [22]: 39
7.92,7.34,4.35,6.79,7.59,O=C(O)[C@H]1[C@H](CN2C(=O)c3ccccc3C2=O)CC[C@@H]1SCCc1ccc(-c2ccccc2)cc1,
7.51,7.70,< 6.00,7.51,6.99,N#Cc1ccc(-c2ccc(S[C@H]3CC[C@@H](Cn4c(=O)nc5ccccn5c4=O)[C@@H]3C(=O)O)cc2)cc1,
7.41,7.12,5.27,6.09,7.19,O=C(O)[C@H]1[C@H](CN2C(=O)c3ccccc3C2=O)CC[C@@H]1S(=O)(=O)CCc1ccc(-c2ccc(Cl)cc2)cc1,MF [6]: 91%; Absorption [7]: 92%; MF [11]: 58%; No. of metastases [16]: 78; No. of metastases [18]: 109
8.40,8.30,< 5.00,7.89,7.68,CSc1ccc(-c2ccc(S[C@H]3CC[C@@H](Cn4nnc5ccccc5c4=O)[C@@H]3C(=O)O)cc2)cc1,
7.33,7.12,,6.53,6.50,O=C(O)[C@H]1[C@H](CN2C(=O)c3ccccc3C2=O)CC[C@@H]1S(=O)(=O)CCc1ccc(-c2ccc(F)cc2)cc1,
7.62,6.97,< 4.15,6.41,7.21,O=C(O)[C@H]1[C@H](Cn2nnc3ccccc3c2=O)CC[C@@H]1SCCc1ccc(-c2ccc(Cl)cc2)cc1,MF [6]: 63%; Absorption [7]: 91%; MF [11]: 76%; No. of metastases [16]: 51; No. of metastases [17]: 65; No. of metastases [18]: 31; No. of metastases [19]: 80
< 4.00,< 4.00,< 4.00,< 4.00,< 4.00,O=C(O)[C@H]1[C@H](Cn2nnc3ccccc3c2=O)CC[C@@H]1Sc1ccc(-c2c[nH]nn2)cc1,
5.52,6.13,4.17,8.72,5.28,O=C(O)[C@@H]1[C@@H](Cn2nnc3ccccc3c2=O)CC[C@H]1Sc1ccc(-c2ccc(Cl)cc2)cc1,
7.80,7.85,4.20,6.71,6.52,CSc1ccc(-c2ccc(S[C@H]3CC[C@@H](Cn4c(=O)nc5ccccn5c4=O)[C@@H]3C(=O)O)cc2)cc1,
7.89,7.14,4.30,6.89,7.35,O=C(O)[C@H]1[C@H](CN2C(=O)c3ccccc3C2=O)CC[C@@H]1SCCc1ccc(-c2ccc(Cl)cc2)cc1,MF [6]: 61%; Absorption [7]: 94%; MF [11]: 43%; No. of metastases [16]: 96; No. of metastases [17]: 69; No. of metastases [18]: 43; No. of metastases [19]: 64.5
7.62,7.89,< 5.00,7.96,8.30,N#Cc1ccc(-c2ccc(S[C@H]3CC[C@@H](Cn4nnc5ccccc5c4=O)[C@@H]3C(=O)O)cc2)cc1,
